Results published in ChEMBL document CHEMBL1139485, “Tricyclic pyrazoles. 3. Synthesis, biological evaluation, and molecular modeling of analogues of the cannabinoid antagonist 8-chloro-1-(2',4'-dichlorophenyl)-N-piperidin-1-yl-1,4,5,6-tetrahydrobenzo[6,7]cyclohepta[1,2-c]pyrazole-3-carboxamide” (J Med Chem, 2005).
Activity calls are given as the source filed them. The calls are words filed in the database; no cut-off is given here.

Columns and labels:
Cannabinoid receptor 1 = Cannabinoid receptor 1 (Mus musculus, UniProt P47746); assay: Displacement of [3H]CP-55940 from CB1 receptor in CD1 mouse brain; format: tissue-based
How it was run: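 Membranes from male CD-1 mouse brain (minus cerebellum) for CB1 or spleen for CB2, prepared in ice-cold TME buffer (50 mM Tris-HCl, 1 mM EDTA, 3.0 mM MgCl2, pH 7.4). 30–80 μg protein incubated with 0.5–1 nM [3H]CP-55,940, 1 h, 30 °C, with 5 mg/mL fatty-acid-free BSA. Nonspecific binding defined by 1 μM CP-55,940. Filtration, scintillation counting. IC50 from sigmoid fit converted to Ki. Triplicate, ≥5 experiments.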

Cannabinoid receptor 2 = Cannabinoid receptor 2 (Mus musculus, UniProt P47936); assay: Displacement of [3H]CP-55940 from CB2 receptor in CD1 mouse spleen; format: tissue-based
How it was run: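 Membranes from male CD-1 mouse brain (minus cerebellum) for CB1 or spleen for CB2, prepared in ice-cold TME buffer (50 mM Tris-HCl, 1 mM EDTA, 3.0 mM MgCl2, pH 7.4). Filtration, scintillation counting. IC50 from sigmoid fit converted to Ki. Triplicate, ≥5 experiments.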

[1] = target: Cannabinoid receptor (Mus musculus) (UniProt P47746+P47936); assay: Selectivity for CB1 receptor over CB2 receptor in CD1 mouse; format: protein assay
Mus musculus [2] = assay: Effect on upper gastrointestinal motility in CD1 mouse at 0.1 mg/kg, ip; format: functional, organism-based; parameters: dose 0.1 mg/kg
How it was run: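 Male CD-1 mice (20–35 g), n = 15–20 per group. Drug in saline with 0.1% Tween-80 (12.5 mL/kg) given ip 30 min before intragastric red carmine (6 wt %/v in 0.5% methylcellulose, 0.3 mL/mouse). Mice killed 20 min later. Distance reached by the marker head expressed as % of small intestine length (pylorus to ileocaecal junction). Mean ± SEM.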

Mus musculus [3] = assay: Reversal of 0.5 mg/kg WIN-55212-2-induced inhibitory effect on upper gastrointestinal motility in CD1 mouse at 0.1 mg/kg ip; format: functional, organism-based
How it was run: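 Male CD-1 mice, n = 15–20 per group. Test drug 0.1 mg/kg ip given 10 min before WIN 55,212-2 (0.5 mg/kg ip), both in saline with 0.1% Tween-80. Intragastric carmine marker 20 min after agonist; mice killed 20 min later. Transit measured as % of small intestine length travelled by marker. ANOVA with Newman–Keuls test.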

Mus musculus [4] = assay: Increase in upper gastrointestinal motility in CD1 mouse at 0.5 to 1 mg/kg, ip; format: functional; settings: dose mg/kg 0.5-1; route intraperitoneal
How it was run: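 Male CD-1 mice (20–35 g), n = 15–20 per group. Compound given ip in saline with 0.1% Tween-80, 30 min before intragastric red carmine marker (6% suspension in 0.5% methylcellulose, 0.3 mL/mouse). Killed 20 min later. Distance travelled by the marker head expressed as % of small-intestine length (pylorus to ileocaecal junction). Group mean ± SEM versus vehicle-treated mice, by ANOVA/Newman–Keuls.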

Chain of Cannabinoid receptor (Mus musculus) (P47746 whole entry, looked up): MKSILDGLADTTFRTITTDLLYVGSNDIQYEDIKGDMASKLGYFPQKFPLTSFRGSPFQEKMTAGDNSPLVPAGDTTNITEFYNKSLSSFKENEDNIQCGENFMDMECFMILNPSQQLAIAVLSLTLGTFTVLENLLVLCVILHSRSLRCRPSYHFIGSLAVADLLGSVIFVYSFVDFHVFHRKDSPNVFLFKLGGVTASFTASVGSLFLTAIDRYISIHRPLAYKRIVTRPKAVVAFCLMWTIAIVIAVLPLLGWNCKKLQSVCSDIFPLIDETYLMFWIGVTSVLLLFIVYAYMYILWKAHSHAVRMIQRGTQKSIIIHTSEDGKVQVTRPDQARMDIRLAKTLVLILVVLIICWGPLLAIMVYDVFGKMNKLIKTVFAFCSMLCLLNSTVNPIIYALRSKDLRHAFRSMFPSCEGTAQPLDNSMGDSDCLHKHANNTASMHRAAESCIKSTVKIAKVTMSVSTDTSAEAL
Chain of Cannabinoid receptor (Mus musculus) (P47936 whole entry, looked up): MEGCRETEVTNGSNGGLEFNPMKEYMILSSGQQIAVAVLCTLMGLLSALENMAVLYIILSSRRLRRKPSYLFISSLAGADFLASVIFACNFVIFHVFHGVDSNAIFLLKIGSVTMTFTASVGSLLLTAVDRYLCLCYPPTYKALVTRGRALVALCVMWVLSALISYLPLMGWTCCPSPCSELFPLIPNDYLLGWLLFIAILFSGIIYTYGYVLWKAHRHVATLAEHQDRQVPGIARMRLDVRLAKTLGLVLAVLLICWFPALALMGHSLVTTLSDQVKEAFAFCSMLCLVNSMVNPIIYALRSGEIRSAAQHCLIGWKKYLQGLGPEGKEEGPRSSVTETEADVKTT
Chain of Cannabinoid receptor 1 (P47746 whole entry): as the sequence (P47746 whole entry, looked up) above
Chain of Cannabinoid receptor 2 (P47936 whole entry): as the sequence (P47936 whole entry, looked up) above

Row | SMILES | Ki (Cannabinoid receptor 1) | Ki (Cannabinoid receptor 2) | Ratio Ki [1] | Activity (Mus musculus [2]) | Activity (Mus musculus [3]) | Activity (Mus musculus [4]) [%]
1 | Cc1ccc2c(c1)CCCc1c(C(=O)NN3CCCCC3)nn(-c3ccc(Cl)cc3Cl)c1-2 | 0.0052 nM (antagonist) | 0.46 nM (antagonist) | 88.5 |  |  | 
2 | O=C(NN1CCCCC1)c1nn(-c2ccc(Cl)cc2Cl)c2c1Cc1cc(Cl)ccc1-2 | 2050 nM (antagonist) | 0.34 nM (antagonist) | 0.000166 |  |  | 
3 | Cc1ccc2c(c1)CCCc1c(C(=O)NN3CCCC3)nn(-c3ccc(Cl)cc3Cl)c1-2 | 0.11 nM (antagonist) | 386 nM (antagonist) | 3510 |  |  | 
4 | COc1ccc(NC(=O)c2nn(-c3ccc(Cl)cc3Cl)c3c2CCCc2cc(Cl)ccc2-3)cc1 | 0.013 nM (antagonist) | 43.3 nM (antagonist) | 3300 |  |  | 
5 | O=C(NN1CCCC1)c1nn(-c2ccc(Cl)cc2Cl)c2c1CCCc1cc(Cl)ccc1-2 | 0.004 nM (antagonist) | 45 nM (antagonist) | 11200 |  |  | 
6 | O=C(NN1CCCCC1)c1nn(-c2ccc(Cl)cc2Cl)c2c1CCCc1c(Cl)cccc1-2 | 9.84 nM (antagonist) | 31.6 nM (antagonist) | 3.21 |  |  | 
7 | O=C(NN1CCCCC1)c1nn(-c2ccc(Cl)cc2Cl)c2c1CCCc1cc(Br)ccc1-2 | 0.008 nM (antagonist) | 37 nM (antagonist) | 4620 |  |  | 
8 | O=C(NN1CCCCC1)c1nn(-c2ccc(Cl)cc2Cl)c2c1CCCc1cc(Cl)ccc1-2 | 0.00035 nM (antagonist) | 21 nM (antagonist) | 60000 |  |  | 
9 | O=C(NC1CCCCC1)c1nn(-c2ccc(Cl)cc2Cl)c2c1CCCc1cc(Cl)ccc1-2 | 0.3 nM (antagonist) | 0.65 nM (antagonist) | 2.16 |  |  | 
10 | O=C(Nc1ccc(Cl)c(Cl)c1)c1nn(-c2ccc(Cl)cc2Cl)c2c1CCCc1cc(Cl)ccc1-2 | 25.8 nM (antagonist) | > 500 nM |  |  |  | 
11 | O=C(NN1CCCCC1)c1nn(-c2ccc(Cl)cc2Cl)c2c1CCCc1ccccc1-2 | 168 nM (antagonist) | 18.1 nM (antagonist) | 0.11 |  |  | 
12 | O=C(NN1CCCCCC1)c1nn(-c2ccc(Cl)cc2Cl)c2c1CCCc1cc(Cl)ccc1-2 | 0.001 nM (antagonist) | 2 nM (antagonist) | 2000 | inactive | Active | 65
13 | O=C(Nc1ccccc1)c1nn(-c2ccc(Cl)cc2Cl)c2c1CCCc1cc(Cl)ccc1-2 | 4.35 nM (antagonist) | 1.45 nM (antagonist) | 0.33 |  |  | 
14 | Cc1ccc(NC(=O)c2nn(-c3ccc(Cl)cc3Cl)c3c2CCCc2cc(Cl)ccc2-3)cc1 | 5.74 nM (antagonist) | 65 nM (antagonist) | 11.3 |  |  | 
15 | O=C(NN1CCCCC1)c1nn(-c2ccc(Cl)cc2Cl)c2c1CCc1cc(Cl)ccc1-2 | 14.8 nM (antagonist) | 227 nM (antagonist) | 15.3 |  |  | 
16 | O=C(Nc1ccc(Cl)cc1)c1nn(-c2ccc(Cl)cc2Cl)c2c1CCCc1cc(Cl)ccc1-2 | 2.5 nM (antagonist) | 79 nM (antagonist) | 31.6 |  |  | 
17 | O=C(NN1CCCCC1)c1nn(-c2ccc(Cl)cc2Cl)c2c1CCCc1ccc(Cl)cc1-2 | 31.2 nM (antagonist) | 26.8 nM (antagonist) | 0.86 |  |  | 
